Test results taken from ChEMBL document CHEMBL4138252, “Novel Polyamine-Naphthalene Diimide Conjugates Targeting Histone Deacetylases and DNA for Cancer Phenotype Reprogramming” (ACS Med Chem Lett, 2017).
Activity calls are given as the source filed them. No cut-off for these calls is given here.

Columns and labels:
A549 [1] = test: Inhibition of epithelial-mesenchymal transition in human A549 cells assessed as upregulation of CDH1 expression at 5 uM after 48 hrs by SYBR-green dye based RT-PCR analysis relative to control; format: functional
Summary of the method: (§1)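 HCT116 and A549 cells are treated 48 h with 5 μM. CDH1 and VIM expression is measured against untreated control. Data are mean ± SEM of four independent experiments.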

HCT-116 [2] = test: Inhibition of epithelial-mesenchymal transition in human HCT116 cells assessed as down regulation of VIM expression at 5 uM after 48 hrs by SYBR-green dye based RT-PCR analysis relative to control; format: functional; summary of the method: as §1
dsDNA [3] = test: Stabilization of 5'6FAM/3'Dabcyl-labelled double stranded DNA (unknown origin) assessed as change in melting temperature at 0.75 uM by fluorescence assay; format: nucleic-acid assay
Summary of the method: (§2)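 Thermal stabilization of dsDNA or G-quadruplex DNA is measured as ΔTm at 0.75 and 2.5 μM compound.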

A549 [4] = test: Inhibition of epithelial-mesenchymal transition in human A549 cells assessed as down regulation of VIM expression at 5 uM after 48 hrs by SYBR-green dye based RT-PCR analysis relative to control; format: functional; summary of the method: as §1
Quadruplex DNA [5] = test: Stabilization of 3'-6FAM/5'-Dabcyl-labelled human telomeric 22 G-quadruplex DNA assessed as change in melting temperature at 0.75 uM by fluorescence assay; format: nucleic-acid assay; summary of the method: as §2
HCT-116 [6] = test: Inhibition of epithelial-mesenchymal transition in human HCT116 cells assessed as upregulation of CDH1 expression at 5 uM after 48 hrs by SYBR-green dye based RT-PCR analysis relative to control; format: functional; summary of the method: as §1
A549 [7] = test: Growth inhibition of human A549 cells after 48 hrs by alamar blue assay; format: functional; conditions: for GI50: A549, 48 h
Summary of the method: (§3)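 Growth inhibition in U87, HCT116 and A549 cells at 0.2, 1 and 5 μM. GI50 is derived from the inhibitory dose–response curve.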

U-87 MG = test: Growth inhibition of human U87 cells after 48 hrs by alamar blue assay; format: functional, U-87MG ATCC; summary of the method: as §3
HCT-116 [8] = test: Growth inhibition of human HCT116 cells after 48 hrs by alamar blue assay; format: functional; conditions: for GI50: HCT-116, 48 h; summary of the method: as §3
dsDNA [9] = test: Stabilization of 5'6FAM/3'Dabcyl-labelled double stranded DNA (unknown origin) assessed as change in melting temperature at 2.5 uM by fluorescence assay; format: nucleic-acid assay; summary of the method: as §2
Quadruplex DNA [10] = test: Stabilization of 3'-6FAM/5'-Dabcyl-labelled human telomeric 22 G-quadruplex DNA assessed as change in melting temperature at 2.5 uM by fluorescence assay; format: nucleic-acid assay; summary of the method: as §2
Histone deacetylase = test: Inhibition of HDAC in human HeLa nuclear extract using Fluor de Lys as substrate by fluorimetric method; format: protein assay
A549 [11] = test: Antimigratory activity against human A549 cells assessed as reduction in cell migration towards wound area at 5 uM measured after 24 hrs by scratch wound-healing assay relative to control; format: functional; parameters: scale not given: the % may be the effect or the level left
Summary of the method: (§4)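 Scratch wound healing on A549 cells, with or without TGF-β1 stimulation. Repopulation of the wound area is read at 24 h postscratch.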

A549 [12] = test: (§5) Inhibition of TGFbeta1-induced epithelial-mesenchymal transition in human A549 cells assessed as down regulation of VIM expression at 5 uM treated for 24 hrs in presence of TGFbeta1 followed by addition of fresh media containing compounds for 24 hrs by SYBR-green dye based RT-PCR analysis relative to control; format: functional
Summary of the method: (§6)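 A549 cells are stimulated with TGF-β1, alone or combined with 5 μM compound. CDH1 and VIM expression is measured and compared with control and with TGF-β1 alone.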

Histone deacetylase 1 = Histone deacetylase 1 (Homo sapiens, UniProt Q13547); test: Inhibition of recombinant human C-terminal FLAG-His tagged HDAC1 (1 to 482 residues) expressed in Sf21 insect cells using RHK-K(Ac)-AMC as substrate by fluorescence assay
Histone deacetylase 2 = Histone deacetylase 2 (Homo sapiens, UniProt Q92769); test: Inhibition of recombinant human C-terminal GST-tagged HDAC2 (1 to 488 residues) expressed in baculovirus infected Sf21 insect cells using RHK-K(Ac)-AMC as substrate measured after 30 mins by fluorescence assay
A549 [13] = test: Suppression of TGFbeta1-induced cell proliferation in human A549 cells assessed as reduction in cell growth at 5 uM treated for 24 hrs in presence of TGFbeta1 followed by addition of fresh media containing compounds for 24 hrs by alamar blue assay relative to control; format: functional; parameters: scale not given: the % may be the effect or the level left
Summary of the method: (§7)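 A549 cells stimulated with TGF-β1 get a 48 h-long 5 μM treatment. Percentage growth is evaluated according to NCI screening procedures, as mean value.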

Histone deacetylase 4 = Histone deacetylase 4 (Homo sapiens, UniProt P56524); test: Inhibition of recombinant human N-terminal GST-tagged/C-terminal His-tagged HDAC4 (627 to 1084 residues) expressed in baculovirus infected Sf21 insect cells using (Boc-Lys(trifluoroacetyl)-AMC) as substrate by fluorescence assay
[14] = molecular target: T1, Histone deacetylase (Homo sapiens) (UniProt Q13547+O15379+Q9UBN7+Q92769+Q9UQL6+Q8WUI4+Q9BY41+Q96DB2+P56524+Q9UKV0+Q969S8); test: Inhibition of HDAC in human A549 cells assessed as increase in acetylated H3 level at 5 uM after 24 hrs by Western blot analysis relative to control; format: cell-based
Summary of the method: (§8)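 A549 cells are treated 24 h at 5 μM. Global histone H3 and H4 lysine acetylation is detected by Western blotting.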

A549 [15] = test: as §5, with “upregulation” for “down regulation”, “CDH1” for “VIM”; format: functional; summary of the method: as §6
A549 [16] = test: Antimigratory activity against TGFbeta1-stimulated human A549 cells assessed as reduction in cell migration towards wound area at 5 uM treated for 24 hrs in presence of TGFbeta1 followed by addition of fresh media containing compounds for 24 hrs by scratch wound-healing assay relative to control; format: functional; summary of the method: as §4
[17] = molecular target: T2, Protein deacetylase HDAC6 (Homo sapiens, UniProt Q9UBN7); test: Inhibition of recombinant human N-terminal GST-tagged HDAC6 (1 to 1215 residues) expressed in baculovirus infected Sf21 insect cells using RHKKAc as substrate by fluorescence assay
T2 sequence (Q9UBN7 whole entry): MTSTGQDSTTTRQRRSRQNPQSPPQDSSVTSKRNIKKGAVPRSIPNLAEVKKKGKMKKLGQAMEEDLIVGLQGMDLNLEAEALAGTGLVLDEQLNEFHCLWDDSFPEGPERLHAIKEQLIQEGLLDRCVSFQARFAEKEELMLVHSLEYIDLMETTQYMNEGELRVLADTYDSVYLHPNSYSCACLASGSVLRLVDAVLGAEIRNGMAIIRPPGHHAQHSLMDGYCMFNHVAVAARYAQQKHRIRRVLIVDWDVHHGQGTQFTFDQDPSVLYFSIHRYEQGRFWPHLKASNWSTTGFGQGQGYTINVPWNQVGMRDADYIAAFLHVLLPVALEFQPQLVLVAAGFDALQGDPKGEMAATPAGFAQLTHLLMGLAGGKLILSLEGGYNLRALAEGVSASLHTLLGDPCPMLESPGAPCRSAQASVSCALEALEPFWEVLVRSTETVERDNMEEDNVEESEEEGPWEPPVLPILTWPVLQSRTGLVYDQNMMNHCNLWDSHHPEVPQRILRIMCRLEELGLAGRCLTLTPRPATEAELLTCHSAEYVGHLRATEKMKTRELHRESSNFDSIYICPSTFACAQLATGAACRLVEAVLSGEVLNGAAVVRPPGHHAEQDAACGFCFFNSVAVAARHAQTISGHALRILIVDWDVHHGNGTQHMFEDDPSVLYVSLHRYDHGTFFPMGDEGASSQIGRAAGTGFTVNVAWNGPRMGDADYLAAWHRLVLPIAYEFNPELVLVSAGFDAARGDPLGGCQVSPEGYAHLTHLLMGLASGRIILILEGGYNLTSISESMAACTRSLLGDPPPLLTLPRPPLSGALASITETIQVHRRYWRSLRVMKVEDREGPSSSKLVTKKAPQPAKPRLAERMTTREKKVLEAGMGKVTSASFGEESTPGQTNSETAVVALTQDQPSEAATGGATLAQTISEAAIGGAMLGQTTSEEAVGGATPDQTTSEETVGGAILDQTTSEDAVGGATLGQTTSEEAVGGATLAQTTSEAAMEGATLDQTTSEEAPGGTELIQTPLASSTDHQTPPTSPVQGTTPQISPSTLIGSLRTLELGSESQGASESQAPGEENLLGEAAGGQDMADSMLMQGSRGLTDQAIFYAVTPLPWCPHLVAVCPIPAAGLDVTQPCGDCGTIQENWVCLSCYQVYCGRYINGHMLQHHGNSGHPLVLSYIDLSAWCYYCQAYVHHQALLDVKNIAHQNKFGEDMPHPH

A549 [18] = test: Suppression of TGFbeta1-induced cell proliferation in human A549 cells at 5 uM treated for 24 hrs in presence of TGFbeta1 followed by addition of fresh media containing compounds for 24 hrs by alamar blue assay relative to control; format: functional; summary of the method: as §7
[19] = molecular target: DNA polymerase I, thermostable (Thermus aquaticus) (UniProt P19821); test: Inhibition of Thermus aquaticus Taq-polymerase using pBR322 as substrate up to 40 uM by PCR analysis
[20] = molecular target: T1, Histone deacetylase (Homo sapiens); test: Inhibition of HDAC in human A549 cells assessed as increase in acetylated H4 level at 5 uM after 24 hrs by Western blot analysis relative to control; format: cell-based; summary of the method: as §8

Chain of DNA polymerase I, thermostable (Thermus aquaticus) (P19821 whole entry): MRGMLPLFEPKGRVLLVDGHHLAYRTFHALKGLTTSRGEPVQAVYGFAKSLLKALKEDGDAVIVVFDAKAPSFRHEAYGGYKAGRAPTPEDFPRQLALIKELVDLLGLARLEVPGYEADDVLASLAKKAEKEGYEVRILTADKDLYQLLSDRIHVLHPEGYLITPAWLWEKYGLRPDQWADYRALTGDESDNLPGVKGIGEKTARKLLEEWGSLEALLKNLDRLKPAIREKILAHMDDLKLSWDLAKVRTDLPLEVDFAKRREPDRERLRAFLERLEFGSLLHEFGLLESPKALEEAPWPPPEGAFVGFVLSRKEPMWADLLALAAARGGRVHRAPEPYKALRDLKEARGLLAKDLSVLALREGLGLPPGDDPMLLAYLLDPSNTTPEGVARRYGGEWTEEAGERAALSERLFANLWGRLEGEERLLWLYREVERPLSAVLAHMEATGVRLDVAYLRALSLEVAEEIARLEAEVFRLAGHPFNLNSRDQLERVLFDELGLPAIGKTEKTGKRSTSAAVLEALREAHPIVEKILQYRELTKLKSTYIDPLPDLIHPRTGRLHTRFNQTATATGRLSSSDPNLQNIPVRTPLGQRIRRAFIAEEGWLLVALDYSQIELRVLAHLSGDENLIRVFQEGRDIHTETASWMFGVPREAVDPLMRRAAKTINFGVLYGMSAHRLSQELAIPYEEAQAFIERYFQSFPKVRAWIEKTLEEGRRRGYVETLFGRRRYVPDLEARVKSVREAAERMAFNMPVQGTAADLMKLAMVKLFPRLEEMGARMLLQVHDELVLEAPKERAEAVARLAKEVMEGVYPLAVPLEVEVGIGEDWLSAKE
Chain of Histone deacetylase 2 (Q92769 whole entry, the tested form may be a part): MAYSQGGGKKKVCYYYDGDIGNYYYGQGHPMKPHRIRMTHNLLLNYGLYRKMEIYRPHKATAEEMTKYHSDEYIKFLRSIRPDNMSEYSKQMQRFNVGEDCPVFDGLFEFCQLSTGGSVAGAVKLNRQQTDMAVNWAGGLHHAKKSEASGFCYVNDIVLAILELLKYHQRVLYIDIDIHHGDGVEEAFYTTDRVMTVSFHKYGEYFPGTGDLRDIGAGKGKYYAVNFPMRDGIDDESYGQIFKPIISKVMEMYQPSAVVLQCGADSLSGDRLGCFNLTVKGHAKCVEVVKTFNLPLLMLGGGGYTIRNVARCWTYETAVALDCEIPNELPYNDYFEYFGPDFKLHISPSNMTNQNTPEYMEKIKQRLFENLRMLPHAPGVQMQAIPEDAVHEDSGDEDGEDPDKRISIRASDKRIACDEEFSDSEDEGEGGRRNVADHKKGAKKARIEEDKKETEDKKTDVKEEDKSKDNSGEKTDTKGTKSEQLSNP
Chain of Histone deacetylase 4 (P56524 whole entry, the tested form may be a part): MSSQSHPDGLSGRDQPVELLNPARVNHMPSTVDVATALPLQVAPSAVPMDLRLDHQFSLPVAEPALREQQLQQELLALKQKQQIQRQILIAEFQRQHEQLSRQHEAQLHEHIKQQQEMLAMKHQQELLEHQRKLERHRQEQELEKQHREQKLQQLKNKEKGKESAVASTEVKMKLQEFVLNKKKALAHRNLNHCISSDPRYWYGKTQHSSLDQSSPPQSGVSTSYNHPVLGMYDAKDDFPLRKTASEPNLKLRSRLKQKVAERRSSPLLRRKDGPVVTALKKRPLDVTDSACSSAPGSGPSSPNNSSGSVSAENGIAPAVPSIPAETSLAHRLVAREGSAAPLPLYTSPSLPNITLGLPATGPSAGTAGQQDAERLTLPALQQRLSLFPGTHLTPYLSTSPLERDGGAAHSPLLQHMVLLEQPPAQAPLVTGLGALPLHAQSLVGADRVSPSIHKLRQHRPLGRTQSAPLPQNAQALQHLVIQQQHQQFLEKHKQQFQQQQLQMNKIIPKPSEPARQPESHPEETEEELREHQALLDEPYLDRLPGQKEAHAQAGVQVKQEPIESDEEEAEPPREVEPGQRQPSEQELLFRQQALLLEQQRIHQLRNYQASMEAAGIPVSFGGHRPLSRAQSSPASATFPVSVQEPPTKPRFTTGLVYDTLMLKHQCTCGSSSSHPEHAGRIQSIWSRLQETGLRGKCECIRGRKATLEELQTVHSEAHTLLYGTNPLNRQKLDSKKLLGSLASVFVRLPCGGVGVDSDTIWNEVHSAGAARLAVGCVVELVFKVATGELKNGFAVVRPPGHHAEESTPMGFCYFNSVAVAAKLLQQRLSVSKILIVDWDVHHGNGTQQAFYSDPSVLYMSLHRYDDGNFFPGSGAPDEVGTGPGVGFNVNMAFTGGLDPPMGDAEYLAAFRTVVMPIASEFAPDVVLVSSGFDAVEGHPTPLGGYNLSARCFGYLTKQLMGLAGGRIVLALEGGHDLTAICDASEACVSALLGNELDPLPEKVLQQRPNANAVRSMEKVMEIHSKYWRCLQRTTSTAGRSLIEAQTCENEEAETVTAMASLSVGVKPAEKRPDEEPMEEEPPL
Chain of Histone deacetylase 1 (Q13547 whole entry, the tested form may be a part): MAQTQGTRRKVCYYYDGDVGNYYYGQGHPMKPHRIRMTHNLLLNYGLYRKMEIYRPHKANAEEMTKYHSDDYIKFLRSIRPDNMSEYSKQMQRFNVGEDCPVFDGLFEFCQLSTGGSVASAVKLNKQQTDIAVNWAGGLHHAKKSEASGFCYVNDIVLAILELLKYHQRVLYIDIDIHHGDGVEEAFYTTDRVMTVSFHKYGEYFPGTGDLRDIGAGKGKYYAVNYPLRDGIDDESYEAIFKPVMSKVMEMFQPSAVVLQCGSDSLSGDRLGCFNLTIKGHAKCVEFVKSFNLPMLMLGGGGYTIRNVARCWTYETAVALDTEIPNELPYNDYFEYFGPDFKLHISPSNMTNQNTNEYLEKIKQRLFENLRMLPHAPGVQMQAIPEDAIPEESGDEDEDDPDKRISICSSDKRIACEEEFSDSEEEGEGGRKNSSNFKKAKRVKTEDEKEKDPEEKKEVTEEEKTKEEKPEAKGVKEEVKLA

Structure (SMILES)	ΔTm (dsDNA [3]) [°C]	ΔTm (Quadruplex DNA [5]) [°C]	GI50 (A549 [7]) [µM]	GI50 (U-87 MG) [µM]	GI50 (HCT-116 [8]) [µM]	ΔTm (dsDNA [9]) [°C]	ΔTm (Quadruplex DNA [10]) [°C]	IC50 (Histone deacetylase) [µM]	other results
CN(C)c1ccc(Nc2c3ccc(NC(=O)CCN4CCCC4)cc3nc3cc(NC(=O)CCN4CCCC4)ccc23)cc1	0.5	11				5.3	28.3		
Cl.NCCCNCCCN1C(=O)c2ccc3c4c(ccc(c24)C1=O)C(=O)N(CCCCCC(=O)NO)C3=O	1	2.4						0.41	
Cl.NCCCNCCCNCCCN1C(=O)c2ccc3c4c(ccc(c24)C1=O)C(=O)N(CCCCCC(=O)NO)C3=O	5	9.9	> 5	> 5	2.13			0.37	inhibition [19]: Active

Continued, in another order:

ΔTm (dsDNA [3]) [°C]	ΔTm (Quadruplex DNA [5]) [°C]	GI50 (A549 [7]) [µM]	GI50 (U-87 MG) [µM]	GI50 (HCT-116 [8]) [µM]	ΔTm (dsDNA [9]) [°C]	ΔTm (Quadruplex DNA [10]) [°C]	IC50 (Histone deacetylase) [µM]	Structure (SMILES)	other results
0.6	1.5	> 5	4.85	4.39				COc1ccccc1CNCCCN1C(=O)c2ccc3c4c(ccc(c24)C1=O)C(=O)N(CCCNCCCCNCCCN)C3=O	inhibition (A549 [1]): inactive; inhibition (HCT-116 [2]): inactive; inhibition (A549 [4]): inactive; inhibition (HCT-116 [6]): inactive
7.5	13.3	> 5	> 5	3.08			0.56	Cl.NCCCCNCCCCNCCCN1C(=O)c2ccc3c4c(ccc(c24)C1=O)C(=O)N(CCCCCC(=O)NO)C3=O	Activity (A549 [11]): >80%; fold change (FC) (A549 [1]): 1.28; fold change (FC) (HCT-116 [2]): 0.44; fold change (FC) (A549 [12]): 2.61; IC50 (Histone deacetylase 1): 4.12 µM; IC50 (Histone deacetylase 2): 10.8 µM; Activity (A549 [13]): 85%; fold change (FC) (A549 [4]): 0.68; IC50 (Histone deacetylase 4): 117 µM; fold change (FC) [14]: 2; fold change (FC) (A549 [15]): 3.66; fold change (FC) (A549 [16]): 1.38; IC50 [17]: 0.05 µM; fold change (FC) (A549 [18]): 1.38; inhibition [19]: Active; fold change (FC) [20]: 2; fold change (FC) (HCT-116 [6]): 1.32
2	4.4				3.4	7.8	0.55	Cl.NCCCNCCNCCCN1C(=O)c2ccc3c4c(ccc(c24)C1=O)C(=O)N(CCCCCC(=O)NO)C3=O	
3.5	4.5				8.1	10.9	0.52	Cl.NCCCNCCCCNCCCN1C(=O)c2ccc3c4c(ccc(c24)C1=O)C(=O)N(CCCCCC(=O)NO)C3=O	
0.1	0.1				0.1	0.1		O=C(CCCCCN1C(=O)c2cccc3cccc(c23)C1=O)NO	inhibition (A549 [1]): inactive; inhibition (HCT-116 [2]): inactive; inhibition (A549 [4]): inactive; inhibition (HCT-116 [6]): inactive; growth inhibition (GI) (A549 [7]): Active; growth inhibition (GI) (U-87 MG; U-87MG ATCC): Active; growth inhibition (GI) (HCT-116 [8]): Active
